Measurements from different studies.
DRD1: D(1A) dopamine receptor (DRD1, Homo sapiens, UniProt P21728)
Adora2a: Adenosine receptor A2a (Adora2a, Rattus norvegicus, UniProt P30543)
AGTR2: Type-2 angiotensin II receptor (AGTR2, Homo sapiens, UniProt P50052)

SMILES | target | test | test system | conditions | Ki
CC1Cc2ccccc2N1C(=O)NCCCCN(C)[C@@H]1Cc2cccc3[nH]c(=O)n(c23)C1 (mixture of isomers) | DRD1 | ligand displacement, radioligand |  |  | > 10000 nM
CC(C)CCCC(C)N1CCCn2c1nc1c2c(=O)n(C)c(=O)n1C (centres unmarked) | Adora2a | ligand displacement, radioligand |  | cell membranes | 2030 nM
CCC(C)[C@H](NC(=O)c1ccc(C)c(C(=O)N(CC)Cc2ccccc2)c1)C(=O)O (stereo in doubt) | AGTR2 | ligand displacement in cells, radioligand |  |  | 3400 nM
COc1cccc(-c2c(C#N)c(N)nc(SCC(N)=O)c2C#N)c1 | Adora2a | ligand displacement, radioligand |  | cell membranes | 1200 nM
CCCCOC(=O)NS(=O)(=O)c1sc(CC(C)C)cc1-c1ccc(OC(F)(F)F)c(Cn2ccnc2)c1 | AGTR2 | ligand displacement, radioligand |  | cell membranes | 280 nM
Cc1cc(C)c2c(c1)[C@@H](N(Cc1cc(C(F)(F)F)cc(C(F)(F)F)c1)c1nnn(C)n1)CCCN2C[C@H]1CC[C@H](C(=O)O)CC1 | Cytochrome P450 2B6 (CYP2B6, Homo sapiens, UniProt P20813) | enzyme activity, inhibitor | human, liver microsomes | pH 7.4 | 6300 nM
CC(C)CN1CCCn2c1nc1c2c(=O)n(C)c(=O)n1C | Adora2a | ligand displacement, radioligand |  | cell membranes | 870 nM
CCC(C)[C@H](NC(=O)c1cccc(C(=O)N(Cc2ccccc2)Cc2ccccc2)c1)C(=O)O (stereo in doubt) | AGTR2 | ligand displacement in cells, radioligand |  |  | 7500 nM
Cc1cccc(CSc2nc(N)c(C#N)c(-c3cccc(O)c3)c2C#N)n1 | Adora2a | ligand displacement, radioligand |  | cell membranes | 20.6 nM
CCC(C)[C@H](NC(=O)c1ccc(C(=O)N(C)Cc2ccccc2)cc1)C(=O)O (stereo in doubt) | AGTR2 | ligand displacement in cells, radioligand |  |  | > 100000 nM
N#Cc1c(N)nc(SCc2cccc(C(=O)O)c2)c(C#N)c1-c1ccccc1 | Adora2a | ligand displacement, radioligand |  | cell membranes | 634 nM
CCC(C)[C@H](NC(=O)c1cccc(C(=O)N(C)Cc2ccccc2)c1)C(=O)O (stereo in doubt) | AGTR2 | ligand displacement in cells, radioligand |  |  | 9000 nM
CCCN1CCCn2c1nc1c2c(=O)n(C)c(=O)n1C | Adora2a | ligand displacement, radioligand |  | cell membranes | 1290 nM
CCC(C)[C@H](NC(=O)c1ccc(C)c(C(=O)N(Cc2ccccc2)Cc2ccccc2)c1)C(=O)O (stereo in doubt) | AGTR2 | ligand displacement in cells, radioligand |  |  | 2500 nM
COc1ccc(-c2c(C#N)c(N)nc(SCc3cccc(C)n3)c2C#N)cc1 | Adora2a | ligand displacement, radioligand |  | cell membranes | 48 nM
Cc1nc2cc(OCCCCN3CCN(c4cccc(Cl)c4Cl)CC3)ccc2s1 | Sodium-dependent serotonin transporter (SLC6A4, Homo sapiens, UniProt P31645) | ligand displacement, radioligand |  |  | 340 nM
CN1CCCn2c1nc1c2c(=O)n(C)c(=O)n1C | Adora2a | ligand displacement, radioligand |  | cell membranes | 4300 nM
Fc1ccc(C2=Nn3c(nnc3-c3cccc(Br)c3)SC2)cc1 | Urease (Canavalia ensiformis, UniProt P07374) | enzyme activity, inhibitor |  |  | 3620 nM
CCCCCCN1CCCn2c1nc1c2c(=O)n(C)c(=O)n1C | Adora2a | ligand displacement, radioligand |  | cell membranes | 820 nM
CCc1ccc(C(=O)N[C@H](C(=O)O)C(C)CC)cc1C(=O)N(CC)CC (stereo in doubt) | AGTR2 | ligand displacement in cells, radioligand |  |  | 10000 nM
CCCCCN1CCCn2c1nc1c2c(=O)n(C)c(=O)n1C | Adora2a | ligand displacement, radioligand |  | cell membranes | 3060 nM
CCC(C)[C@H](NC(=O)c1ccc(C)c(C(=O)N(CC)CC)c1)C(=O)O (stereo in doubt) | AGTR2 | ligand displacement in cells, radioligand |  |  | 2400 nM
CC(C)N1CCCn2c1nc1c2c(=O)n(C)c(=O)n1C | Adora2a | ligand displacement, radioligand |  | cell membranes | 4950 nM
O=C1c2ccccc2CCCN1CCCCN1CCN(c2ccccn2)CC1 | DRD1 | cell-free assay, radioligand |  |  | 1260 nM
CCCCN1CCCn2c1nc1c2c(=O)n(C)c(=O)n1C | Adora2a | ligand displacement, radioligand |  | cell membranes | 1750 nM
COc1ccc(-c2c(C#N)c(N)nc(SCC(N)=O)c2C#N)cc1 | Adora2a | ligand displacement, radioligand |  | cell membranes | 1470 nM
